HCV NS3 hel inh – inhibitors of HCV NS3 helicase, primary screen, biochemical, Cy5 molecular beacon fluorescence; Hepatitis C virus NS3 helicase; NS3 helicase DNA unwinding; inhibition, % at 10.9 µM; 290,000 compounds, 0.56% hits; AID 1800, 2009;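 active = inhibition above the mean of all tested compounds plus 3 SD, set per campaign, cut at about 35% in these data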
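Assay system – hepatitis C virus NS3 helicase domain fragment enzyme · Buffer or medium – MOPS pH 6.5, MgCl2, DTT, Tween20, BSA · Reagent – Cy5/quencher beacon DNA duplex and ATP to start · Compound – single 10.9 µM dose · Timing – 1 h at 25 °C · Technique – Cy5 beacon fluorescence read at start and 1 h · Measure – % inhibition of unwinding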
ZTA counter – ZTA (EBV) inhibition in EBNA-1 counter-screen; ZTA-DNA binding, fluorescence polarization; 320,000 compounds, 0.15% hits; inhibition, % at 11 µM; AID 2234; P03206; in the data active = inhibition above about 33%
Target sequence (P03206 whole entry, looked up): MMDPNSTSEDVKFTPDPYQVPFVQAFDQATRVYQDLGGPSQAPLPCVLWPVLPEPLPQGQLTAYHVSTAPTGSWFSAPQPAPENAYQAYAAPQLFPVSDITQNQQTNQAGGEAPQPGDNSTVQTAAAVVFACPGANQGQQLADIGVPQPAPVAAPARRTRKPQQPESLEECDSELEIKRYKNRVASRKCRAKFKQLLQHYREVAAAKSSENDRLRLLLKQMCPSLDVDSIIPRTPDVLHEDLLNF
FGF22 binding – binders of human FGF22 protein, primary screen, FGF22 synaptogenesis inhibitor project, biophysical, thermal shift, single point | Fibroblast growth factor 22 (Homo sapiens), Q9HCT0 | recombinant FGF22 thermal shift, SYPRO orange fluorescence; percent of sucrose octasulfate shift, DMSO zero | activity (Tm shift, normalised), % at 9.99 µM | 340,000 compounds, 1.5% hits;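 active = mean Tm shift, scaled 0 neutral to 100 positive control, at about 1.3% or above, every replicate too, limit read from the data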
Target sequence (Q9HCT0 whole entry, looked up): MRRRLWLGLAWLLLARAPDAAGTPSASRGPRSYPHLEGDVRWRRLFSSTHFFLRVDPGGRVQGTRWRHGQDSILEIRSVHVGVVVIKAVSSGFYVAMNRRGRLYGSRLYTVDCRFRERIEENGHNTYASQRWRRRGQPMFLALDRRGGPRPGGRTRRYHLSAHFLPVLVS
EBNA-1 inhibitor – EBNA-1 DNA-binding inhibitors, primary screen, biochemical, fluorescence polarization; inhibition, % at 14.8 µM; 300,000 compounds, 0.34% hits; in the data active = inhibition above about 28%
GRIN3A LBD mod – binders of NR3A ligand-binding domain, primary screen, biophysical, differential scanning fluorimetry, uHTS | NR3A LBD differential scanning fluorimetry, Tm shift; 0% = protein alone, 100% = glycine-bound protein | Tm shift relative to glycine control, % at 25 µM | 340,000 compounds, 2.5% hits;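 active = melting temperature shift of at least 10% of the positive control shift, at one fixed dose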
FID counter – compounds displacing fluorescent DNA intercalator, primary screen, artefact control for HCV NS3 helicase inhibitor project, biochemical, FID fluorescence; AID 1845, 2009; 290,000 compounds, 0.17% hits; inhibition, % at 7.9 µM; DNA fluorescent intercalator displacement; in the data active = inhibition above about 37%;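 also: higher means more ethidium bromide displaced from hairpin DNA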
Hits are given with their value; n = inactive; x = no result given. The list is not random: actives were taken first. Their share in the collection is about 3.6%.

SMILES	HCV NS3 hel inh	ZTA counter	FGF22 binding	EBNA-1 inhibitor	GRIN3A LBD mod	FID counter
O=C(CCCCCC(=O)N(CCO)CCO)N(CCO)CCO	n	n	x	n	n	n
C[C@H]1CN([C@@H](C)CO)S(=O)(=O)c2ccc(C#Cc3ccccc3)cc2O[C@@H]1CN(C)S(=O)(=O)c1cn(C)cn1	x	x	n	x	x	x
Cc1[nH]c2ccccc2c1/C=N/NC(=O)c1cccc([N+](=O)[O-])c1	n	n	x	n	n	n
Cc1ccc(CCNC(=O)C2CCC(CNc3c(N4CCCC4)c(=O)c3=O)CC2)cc1 (stereo unspecified)	n	n	n	n	17	n
C[C@@]12CCC=C[C@H]1[C@H](c1ccoc1)N(Cc1ccccc1)C2=O	x	n	n	n	12	x
Cc1noc(C)c1S(=O)(=O)Nc1ccc2c(c1)C(=O)N([C@@H](C)CO)C[C@H](C)[C@H](CN(C)C(=O)Nc1cccc3ccccc13)O2	x	x	n	x	x	x
Cc1nnc(SCC(=O)N(C)C2CCCCC2)s1	n	n	44	n	n	n
CCc1ccc(NC(=O)C2CC(=O)Nc3ncnn32)cc1 (stereo unspecified)	n	n	x	n	21.0	n
CCC(C)c1ccc(C(C)NC(=S)NCc2ccc(F)cc2)cc1 (stereo unspecified)	n	n	n	n	12.7	n
COc1cc(/C=N/Nc2ccc([N+](=O)[O-])cn2)cc(OC)c1O	n	x	n	x	n	n
COc1ccccc1NS(=O)(=O)c1cccc(NC(=O)Nc2ccc(Cl)cc2)c1	n	n	n	n	18	n
CCOc1ccc(/C=N/NC(=O)Cc2csc(Nc3cccc(C(F)(F)F)c3)n2)c(OCC)c1	n	n	x	n	10	n
CO[C@@H]1CN(C)C(=O)c2cc(NC(C)=O)ccc2OC[C@@H](C)N(C(=O)C2CCC2)C[C@@H]1C	x	x	n	x	x	x
C[C@H](CO)N1C[C@H](C)[C@H](CN(C)Cc2ccc3c(c2)OCO3)Oc2ccc(NS(=O)(=O)c3ccc(F)cc3)cc2C1=O	x	x	n	x	x	x
Cc1ccc(-n2cc(-c3ccccc3)c3c(N4CCOCC4)ncnc32)cc1	n	x	43	x	n	n
COc1ccc(C(=O)Nc2c(N)nc(SCC(=O)c3ccccc3)[nH]c2=O)cc1	n	n	n	n	n	n
CCCOc1cccc(-c2nn(-c3ccccc3)cc2/C=C(\C#N)C(=O)NCCCn2ccnc2)c1	n	n	n	n	11.4	n
O=C(Nc1cccc(O)c1)c1ccc([N+](=O)[O-])cc1Cl	n	n	43	n	n	n
C[C@@H]1CCCCO[C@@H](CN(C)S(=O)(=O)c2ccccc2)[C@H](C)CN([C@@H](C)CO)C(=O)c2cc(NC(=O)Nc3ccccc3)ccc2O1	x	x	2.0	x	x	x
Cc1ccc(O)c(NC(=O)c2noc3c2CCc2ccccc2-3)c1	n	n	43	n	n	n
CO[C@H]1CN(C)C(=O)c2ccc(NC(=O)Nc3ccccc3Cl)cc2OC[C@H](C)NC[C@H]1C	x	x	n	x	x	x
COc1ccc2c3c(n(C)c2c1)[C@@H](CO)N(C(=O)c1cnccn1)CC31CCN(C)CC1	x	x	n	x	x	x
COc1cccc(S(=O)(=O)NCc2ccc(C(=O)Nc3cccc(Cl)c3)cc2)c1	n	n	x	n	15.1	n
C[C@@H]1CN([C@@H](C)CO)C(=O)c2cc(C3=CCCC3)cnc2O[C@H]1CN(C)S(C)(=O)=O	x	x	n	x	x	x
O=C(NCCCc1ccccc1)c1cccc(NC(=O)c2ccccc2)c1	x	x	n	x	n	x
SMILES	HCV NS3 hel inh	ZTA counter	FGF22 binding	EBNA-1 inhibitor	GRIN3A LBD mod	FID counter
C#CCOCCOCCOCCNc1nc(N2CCN(C(=O)[C@H]([C@@H](C)CC)n3cc([C@@H](N)Cc4ccc(O)cc4)nn3)CC2)nc(N2CCN(C(=O)[C@H](Cc3cc4ccccc4[nH]3)n3cc([C@@H](N)CC(C)C)nn3)CC2)n1	x	n	x	n	n	x
Cc1noc(C)c1S(=O)(=O)N(C)C[C@@H]1Oc2ccc(NC(=O)NC3CCCCC3)cc2CC(=O)N([C@@H](C)CO)C[C@H]1C	x	x	n	x	x	x
COC(=O)[C@H](Cc1ccccc1)NC(=O)O[C@@H]1C(=O)c2cc(OC)ccc2O[C@H]1c1ccc(OC)c(Br)c1	n	n	x	n	x	n
CCOC(=O)c1cnc2ccc(OCC)cc2c1NCc1ccccc1	n	n	n	n	15.4	n
O=C1NN(c2ccccc2)C(=O)/C1=C\c1ccc(-c2cc([N+](=O)[O-])ccc2O)o1	n	x	x	x	23	n
O=C(c1cc(S(=O)(=O)N2CCOCC2)c(Cl)cc1Cl)N1CCN(S(=O)(=O)c2cccc(F)c2)CC1	x	x	43	x	n	x

Screening data from PubChem BioAssay.
